Experimental data taken from paper PMC8428831 (Plant Biotechnology Journal, 2021).

Columns and labels:
CgS = target: T1, CgS (Arabidopsis thaliana, UniProt P55217); assay: Micro Scale Thermophoresis; type: binding
T1 sequence (P55217 69-563): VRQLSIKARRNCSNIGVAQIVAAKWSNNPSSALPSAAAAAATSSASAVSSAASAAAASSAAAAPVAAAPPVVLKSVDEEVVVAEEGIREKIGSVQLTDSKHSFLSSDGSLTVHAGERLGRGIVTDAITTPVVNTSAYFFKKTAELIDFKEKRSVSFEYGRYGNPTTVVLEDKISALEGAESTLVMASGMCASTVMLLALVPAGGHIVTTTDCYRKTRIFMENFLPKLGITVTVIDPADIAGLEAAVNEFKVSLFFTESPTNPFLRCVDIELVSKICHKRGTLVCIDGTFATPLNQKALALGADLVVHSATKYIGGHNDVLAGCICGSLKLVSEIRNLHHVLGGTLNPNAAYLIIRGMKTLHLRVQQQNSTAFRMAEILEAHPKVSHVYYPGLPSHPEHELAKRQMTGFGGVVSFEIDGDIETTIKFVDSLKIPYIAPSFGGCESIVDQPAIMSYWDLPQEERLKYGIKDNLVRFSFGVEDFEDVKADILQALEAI
Outline: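 Purified recombinant AtCgS labelled with an amine-reactive fluorophore, 100 nM per capillary. Incubated with a dilution series of test compound and measured by microscale thermophoresis (Monolith NT.115). Baseline normalised to the mean of the three lowest concentrations. Signal fitted to a single-site binding model to give Kd.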

[1] = tested on: methionine auxotroph E. coli transformed with AtCgS; type: cell-based; conditions: for Bacterial growth with external methionine / Bacterial growth without external methionine: 50 µM compound, M9 minimal media; for Bacterial growth with external methionine: methionine 40 mg/L; for Bacterial growth without external methionine: no methionine
Outline: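 Methionine-auxotroph E. coli LE392 carrying pQE-30–AtCgS grown in M9 minimal medium with IPTG, with or without 40 mg/L methionine. Test compound at 50 µM final, or a concentration series, from a 50 mM DMSO stock; DMSO-only controls (0.1%). OD600 read every 20 min for about 1000 min at 37 °C with orbital shaking. Curve slopes from a linear fit; slope ratio versus DMSO, in duplicate.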

SMILES	Kd (CgS) [µM]	Bacterial growth with external methionine [1]	Bacterial growth without external methionine [1]	Bacterial growth curves, dose–response without external methionine ([1]; variable concentrations, M9, no methionine)	Bacterial growth curves, dose–response with external methionine ([1]; variable concentrations, M9, with methionine)
Cc1cc(O)nc(-c2cccc(NC(=O)c3c(O)cccc3F)c2)n1 [CGSI‐1, 2‐fluoro‐6‐hydroxy‐N‐(3‐(4‐hydroxy‐6‐methylpyrimidin‐2‐yl)phenyl)benzamide]	29.4	not active in its presence	active in the absence of methionine	clear dose–response behaviour	no effect
C#CCC(N)C(=O)O (stereo not shown) [PAG, propargyl‐glycine, reference compound]		the cells grew in the presence of PAG	significantly inhibits cell growth		
